From ChEMBL document CHEMBL4477200, “Design, Synthesis, and Preclinical Evaluation of 4-Substituted-5-methyl-furo[2,3-d]pyrimidines as Microtubule Targeting Agents That Are Effective against Multidrug Resistant Cancer Cells” (J Med Chem, 2016)
Activity calls are given as the source filed them.

Assays:
[1] = system: HeLa; assay: Cell cycle arrest in human HeLa cells assessed as accumulation at G2/M phase at 5 times IC50 after 18 hrs by flow cytometry (reference value: 17.11 +/- 1.09%); format: functional
[2] = target: Tubulin (Bos taurus) (UniProt Q6B856+Q862L2+Q862F3); assay: Inhibition of [3H]colchicine binding to tubulin in bovine brain homogenate at 5 uM incubated for 10 mins by DEAE-cellulose filter assay; format: tissue-based
[3] = system: HL-60(TB); assay: Cytotoxicity against human HL-60(TB) cells assessed as growth inhibition after 48 hrs by SRB assay; format: functional; conditions: HL-60, 48 h
[4] = system: K562; assay: Cytotoxicity against human K562 cells assessed as growth inhibition after 48 hrs by SRB assay; format: functional; conditions: K562, 48 h
[5] = system: MOLT-4; assay: Cytotoxicity against human MOLT4 cells assessed as growth inhibition after 48 hrs by SRB assay; format: functional; conditions: MOLT-4, 48 h
[6] = system: RPMI-8226; assay: Cytotoxicity against human RPMI8226 cells assessed as growth inhibition after 48 hrs by SRB assay; format: functional; conditions: RPMI-8226, 48 h
[7] = system: SR; assay: Cytotoxicity against human SR cells assessed as growth inhibition after 48 hrs by SRB assay; format: functional
[8] = system: A549; assay: Cytotoxicity against human A549 cells assessed as growth inhibition after 48 hrs by SRB assay; format: functional; conditions: A549, 48 h
[9] = system: EKVX; assay: Cytotoxicity against human EKVX cells assessed as growth inhibition after 48 hrs by SRB assay; format: functional
[10] = system: HOP-92; assay: Cytotoxicity against human HOP92 cells assessed as growth inhibition after 48 hrs by SRB assay; format: functional; conditions: HOP-92, 48 h
[11] = system: NCI-H226; assay: Cytotoxicity against human NCI-H226 cells assessed as growth inhibition after 48 hrs by SRB assay; format: functional; conditions: NCI-H226, 48 h
[12] = system: NCI-H23; assay: Cytotoxicity against human NCI-H23 cells assessed as growth inhibition after 48 hrs by SRB assay; format: functional; conditions: NCI-H23, 48 h
[13] = system: NCI-H322M; assay: Cytotoxicity against human NCI-H322M cells assessed as growth inhibition after 48 hrs by SRB assay; format: functional
[14] = system: COLO 205; assay: Cytotoxicity against human COLO205 cells assessed as growth inhibition after 48 hrs by SRB assay; format: functional; conditions: COLO 205, 48 h
[15] = system: HCC 2998; assay: Cytotoxicity against human HCC2998 cells assessed as growth inhibition after 48 hrs by SRB assay; format: functional; conditions: HCC 2998, 48 h
[16] = system: HCT-116; assay: Cytotoxicity against human HCT116 cells assessed as growth inhibition after 48 hrs by SRB assay; format: functional; conditions: HCT-116, 48 h
[17] = system: HCT-15; assay: Cytotoxicity against human HCT15 cells assessed as growth inhibition after 48 hrs by SRB assay; format: functional; conditions: HCT-15, 48 h
[18] = system: HT-29; assay: Cytotoxicity against human HT-29 cells assessed as growth inhibition after 48 hrs by SRB assay; format: functional; conditions: HT-29, 48 h
[19] = system: KM12; assay: Cytotoxicity against human KM12 cells assessed as growth inhibition after 48 hrs by SRB assay; format: functional; conditions: KM12, 48 h
[20] = system: SW-620; assay: Cytotoxicity against human SW620 cells assessed as growth inhibition after 48 hrs by SRB assay; format: functional; conditions: SW-620, 48 h
[21] = system: SNB-19; assay: Cytotoxicity against human SNB19 cells assessed as growth inhibition after 48 hrs by SRB assay; format: functional; conditions: SNB-19, 48 h
[22] = system: SNB-75; assay: Cytotoxicity against human SNB75 cells assessed as growth inhibition after 48 hrs by SRB assay; format: functional; conditions: SNB-75, 48 h
[23] = system: U-251; assay: Cytotoxicity against human U251 cells assessed as growth inhibition after 48 hrs by SRB assay; format: functional; conditions: U-251, 48 h
[24] = system: Malme-3M; assay: Cytotoxicity against human MALME-3M cells assessed as growth inhibition after 48 hrs by SRB assay; format: functional
[25] = system: M14; assay: Cytotoxicity against human M14 cells assessed as growth inhibition after 48 hrs by SRB assay; format: functional; conditions: M14, 48 h
[26] = system: SK-MEL-28; assay: Cytotoxicity against human SK-MEL-28 cells assessed as growth inhibition after 48 hrs by SRB assay; format: functional; conditions: SK-MEL-28, 48 h
[27] = system: SK-MEL-5; assay: Cytotoxicity against human SK-MEL-5 cells assessed as growth inhibition after 48 hrs by SRB assay; format: functional; conditions: SK-MEL-5, 48 h
[28] = system: IGROV-1; assay: Cytotoxicity against human IGROV1 cells assessed as growth inhibition after 48 hrs by SRB assay; format: functional; conditions: IGROV-1, 48 h
[29] = system: OVCAR-5; assay: Cytotoxicity against human OVCAR5 cells assessed as growth inhibition after 48 hrs by SRB assay; format: functional; conditions: OVCAR-5, 48 h
[30] = system: OVCAR-8; assay: Cytotoxicity against human OVCAR8 cells assessed as growth inhibition after 48 hrs by SRB assay; format: functional; conditions: OVCAR-8, 48 h
[31] = system: A498; assay: Cytotoxicity against human A498 cells assessed as growth inhibition after 48 hrs by SRB assay; format: functional; conditions: A498, 48 h
[32] = system: CAKI-1; assay: Cytotoxicity against human Caki1 cells assessed as growth inhibition after 48 hrs by SRB assay; format: functional; conditions: CAKI-1, 48 h
[33] = system: RXF 393; assay: Cytotoxicity against human RXF393 cells assessed as growth inhibition after 48 hrs by SRB assay; format: functional; conditions: RXF 393, 48 h
[34] = system: SN12C; assay: Cytotoxicity against human SN12C cells assessed as growth inhibition after 48 hrs by SRB assay; format: functional
[35] = system: TK-10; assay: Cytotoxicity against human TK10 cells assessed as growth inhibition after 48 hrs by SRB assay; format: functional; conditions: TK-10, 48 h
[36] = system: UO-31; assay: Cytotoxicity against human UO31 cells assessed as growth inhibition after 48 hrs by SRB assay; format: functional; conditions: UO-31, 48 h
[37] = system: PC-3; assay: Cytotoxicity against human PC3 cells assessed as growth inhibition after 48 hrs by SRB assay; format: functional; conditions: PC-3, 48 h
[38] = system: MDA-MB-468; assay: Cytotoxicity against human MDA-MB-468 cells assessed as growth inhibition after 48 hrs by SRB assay; format: functional; conditions: MDA-MB-468, 48 h
[39] = system: HeLa; assay: Antiproliferative activity against human HeLa cells after 48 hrs by SRB assay; format: functional, cell-based
Procedure, shortened: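 SRB assay; IC50 is the mean of three independent experiments, each run in triplicate. Cells were kept at 37 °C under 5% CO2. HeLa and SK-OV-3 lines (parental and MDR1-M6/6) were grown in Basal Medium Eagle with 10% FBS, 1% GlutaMAX and 50 µg/mL gentamycin. HeLa WTβIII was grown in DMEM with 10% FBS.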

[40] = system: SK-OV-3; assay: Relative ratio of IC50 for human SKOV3 cells expressing MDR1-M6/6 to IC50 for human SKOV3 cells; format: functional
Procedure, shortened: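 Rr is the IC50 in Pgp-expressing SK-OV-3 MDR1-M6/6 cells divided by the IC50 in parental SK-OV-3 cells. Both IC50s come from the SRB assay, averaging three independent experiments run in triplicate.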

[41] = system: MDA-MB-435; assay: Antitumor activity against human MDA-MB-435 cells xenografted in nude mouse assessed as tumor growth inhibition at 60 mg/kg, ip dosed on day 0 to 2 and 50 mg/kg, ip on day 8 relative to control

COc1ccc(N(C)c2ncnc3occ(C)c23)cc1
96%: inhibition [2]
62.5 nM: GI50 [10]
> 100 µM: GI50 [13]
38.7 nM: GI50 [24]
< 10 nM: GI50 [3] | GI50 [4] | GI50 [5] | GI50 [6] | GI50 [7] | GI50 [8] | GI50 [9] | GI50 [11] | GI50 [12] | GI50 [14] | GI50 [15] | GI50 [16] | GI50 [17] | GI50 [18] | GI50 [19] | GI50 [20] | GI50 [21] | GI50 [22] | GI50 [23] | GI50 [25] | GI50 [26] | GI50 [27] | GI50 [28] | GI50 [30] | GI50 [31] | GI50 [32] | GI50 [33] | GI50 [34] | GI50 [36] | GI50 [37] | GI50 [38]
active: TGI [41]
12.8 nM: GI50 [29]
75.3 nM: GI50 [35]
1.1: Ratio IC50 [40]
66.99%: Activity [1]
9.5 nM: IC50 [39]
